Laboratory results reported in ChEMBL document CHEMBL1165943, “Design and synthesis of new anticancer pyrimidines with multiple-kinase inhibitory effect” (Bioorg Med Chem, 2010).

Assays:
TK-10 = assay: Cytotoxicity against human TK10 cells assessed as cell growth at 1 uM after 48 hrs by sulforhodamine B assay; format: functional; settings: TK-10, 48 h, read-out: Activity
UACC-62 [1] = assay: Growth inhibition of human UACC62 cells after 48 hrs by sulforhodamine B assay; format: functional, cell-based; settings: UACC-62, 48 h
Procedure, shortened: (§1)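 Cells grown in RPMI 1640 with 5% FBS and 2 mM L-glutamine, seeded at 5,000–40,000 cells/well according to doubling time. After 24 h, time-zero plates are TCA-fixed. Five concentrations (10-fold or ½log dilutions, DMSO stocks) are applied for 48 h at 37 °C, 5% CO₂. Cells are TCA-fixed, SRB-stained and read at 515 nm. IC₅₀ is taken from [(Ti−Tz)/(C−Tz)]×100 = 50.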

A549 [2] = assay: Cytotoxicity against human A549 cells assessed as cell growth at 1 uM after 48 hrs by sulforhodamine B assay; format: functional; settings: A549, 48 h, read-out: Activity
Procedure, shortened: (§2)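 Cells grown in RPMI 1640 with 5% FBS and 2 mM L-glutamine, seeded at 5,000–40,000 cells/well by doubling time. Time-zero plates TCA-fixed after 24 h. Five concentrations (10-fold or half-log dilutions from DMSO stock) added; 48 h at 37 °C, 5% CO2. Cold TCA fixation (final 10%, 60 min, 4 °C), 0.4% SRB stain, dye solubilized in 10 mM trizma base, A515.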

UACC-62 [3] = assay: Cytotoxicity against human UACC62 cells assessed as cell growth at 10 uM after 48 hrs by sulforhodamine B assay; format: functional; settings: UACC-62, 48 h, read-out: Activity
NCI-H460 = assay: Cytotoxicity against human NCI-H460 cells assessed as cell growth at 10 uM after 48 hrs by sulforhodamine B assay; format: functional; settings: NCI-H460, 48 h, read-out: Activity
MDA-MB-231 [4] = assay: Cytotoxicity against human MDA-MB-231 cells assessed as cell growth at 0.001 uM after 48 hrs by sulforhodamine B assay; format: functional; settings: MDA-MB-231, 48 h, read-out: Activity
OVCAR-8 = assay: Cytotoxicity against human OVCAR8 cells assessed as cell growth at 100 nM after 48 hrs by sulforhodamine B assay; format: functional; settings: OVCAR-8, 48 h, read-out: Activity
U-251 = assay: Cytotoxicity against human U251 cells assessed as cell growth at 100 nM after 48 hrs by sulforhodamine B assay; format: functional; settings: U-251, 48 h, read-out: Activity
HCT-15 [5] = assay: Cytotoxicity against human HCT15 cells assessed as cell growth at 1 uM after 48 hrs by sulforhodamine B assay; format: functional; settings: HCT-15, 48 h, read-out: Activity
NCI-H23 = assay: Cytotoxicity against human NCI-H23 cells assessed as cell growth at 10 uM after 48 hrs by sulforhodamine B assay; format: functional; settings: NCI-H23, 48 h, read-out: Activity
MDA-MB-231 [6] = assay: Cytotoxicity against human MDA-MB-231 cells assessed as cell growth at 0.01 uM after 48 hrs by sulforhodamine B assay; format: functional; settings: MDA-MB-231, 48 h, read-out: Activity
MOLT-4 = assay: Cytotoxicity against human MOLT4 cells assessed as cell growth at 0.001 uM after 48 hrs by sulforhodamine B assay; format: functional; settings: MOLT-4, 48 h, read-out: Activity
SF-268 = assay: Cytotoxicity against human SF268 cells assessed as cell growth at 10 uM after 48 hrs by sulforhodamine B assay; format: functional; settings: SF-268, 48 h, read-out: Activity
A549 [7] = assay: Cytotoxicity against human A549 cells assessed as cell growth at 10 uM after 48 hrs by sulforhodamine B assay; format: functional; settings: A549, 48 h, read-out: Activity; procedure, shortened: as §2
[8] = Cytotoxicity against human Hs 578T cells assessed as cell growth at 1 uM after 48 hrs by sulforhodamine B assay; format: functional; settings: read-out: Activity
Malme-3M = assay: Cytotoxicity against human MALME-3M cells assessed as cell growth at 1 uM after 48 hrs by sulforhodamine B assay; format: functional; settings: read-out: Activity
NCI-H522 [9] = assay: Cytotoxicity against human NCI-H522 cells assessed as cell growth at 10 uM after 48 hrs by sulforhodamine B assay; format: functional; settings: NCI-H522, 48 h, read-out: Activity
SF-295 = assay: Growth inhibition of human SF295 cells after 48 hrs by sulforhodamine B assay; format: functional, cell-based; settings: SF-295, 48 h; for CC50: read-out: LC50 (the source's name); procedure, shortened: as §1
HOP-62 [10] = assay: Cytotoxicity against human HOP62 cells assessed as cell growth at 1 uM after 48 hrs by sulforhodamine B assay; format: functional; settings: HOP-62, 48 h, read-out: Activity
HCT-15 [11] = assay: Growth inhibition of human HCT15 cells after 48 hrs by sulforhodamine B assay; format: functional, cell-based; settings: HCT-15, 48 h; for CC50: read-out: LC50 (the source's name); procedure, shortened: as §1
MDA-MB-435 = assay: Cytotoxicity against human MDA-MB-435 cells assessed as cell growth at 0.01 uM after 48 hrs by sulforhodamine B assay; format: functional; settings: MDA-MB-435, 48 h, read-out: Activity
CAKI-1 = assay: Cytotoxicity against human Caki1 cells assessed as cell growth at 100 nM after 48 hrs by sulforhodamine B assay; format: functional; settings: CAKI-1, 48 h, read-out: Activity
SK-MEL-2 = assay: Cytotoxicity against human SK-MEL-2 cells assessed as cell growth at 10 uM after 48 hrs by sulforhodamine B assay; format: functional; settings: SK-MEL-2, 48 h, read-out: Activity
MDA-MB-468 [12] = assay: Growth inhibition of human MDA-MB-468 cells after 48 hrs by sulforhodamine B assay; format: functional, cell-based; settings: MDA-MB-468, 48 h; procedure, shortened: as §1
UACC-257 = assay: Cytotoxicity against human UACC257 cells assessed as cell growth at 1 uM after 48 hrs by sulforhodamine B assay; format: functional; settings: UACC-257, 48 h, read-out: Activity
NCI-H522 [13] = assay: Growth inhibition of human NCI-H522 cells after 48 hrs by sulforhodamine B assay; format: functional, cell-based; settings: NCI-H522, 48 h; for CC50: read-out: LC50 (the source's name); procedure, shortened: as §1
HOP-62 [14] = assay: Cytotoxicity against human HOP62 cells assessed as cell growth at 0.01 uM after 48 hrs by sulforhodamine B assay; format: functional; settings: HOP-62, 48 h, read-out: Activity
M14 = assay: Cytotoxicity against human M14 cells assessed as cell growth at 10 uM after 48 hrs by sulforhodamine B assay; format: functional; settings: M14, 48 h, read-out: Activity
A498 = assay: Cytotoxicity against human A498 cells assessed as cell growth at 1 uM after 48 hrs by sulforhodamine B assay; format: functional; settings: A498, 48 h, read-out: Activity; procedure, shortened: as §2
SNB-75 = assay: Cytotoxicity against human SNB75 cells assessed as cell growth at 100 nM after 48 hrs by sulforhodamine B assay; format: functional; settings: SNB-75, 48 h, read-out: Activity
MDA-MB-468 [15] = assay: Cytotoxicity against human MDA-MB-468 cells assessed as cell growth at 0.001 uM after 48 hrs by sulforhodamine B assay; format: functional; settings: MDA-MB-468, 48 h, read-out: Activity

SMILES: CC(=O)Nc1cccc(-c2ccc(-c3ccnc(NC(=O)Nc4cc(C(F)(F)F)cc(C(F)(F)F)c4)n3)cn2)c1.Cl
- growth at 1 µM (TK-10): 80%
- GI50 (UACC-62 [1]): 2.86 µM
- IC50 (UACC-62 [1]): 2.86 µM
- LC50 (concentration causing 50% net cell kill) (UACC-62 [1]): 35.7 µM
- TGI (UACC-62 [1]): 12.7 µM
- growth at 1 µM (A549 [2]): 10%
- growth at 10 µM (UACC-62 [3]): 100%
- growth at 10 µM (NCI-H460): -60%
- growth at 0.001 µM (MDA-MB-231 [4]): 102%
- growth at 0.1 µM (OVCAR-8): 85%
- growth at 0.1 µM (U-251): 85%
- growth at 1 µM (HCT-15 [5]): 18%
- growth at 10 µM (NCI-H23): -69%
- growth at 0.01 µM (MDA-MB-231 [6]): 93%
- growth at 0.001 µM (MOLT-4): 95%
- growth at 10 µM (SF-268): -50%
- growth at 10 µM (A549 [7]): -86%
- growth at 1 µM [8]: 43%
- growth at 1 µM (Malme-3M): -50%
- growth at 10 µM (NCI-H522 [9]): -73%
- GI50 (SF-295): 1.27 µM
- IC50 (SF-295): 1.27 µM
- TGI (SF-295): 6.19 µM
- CC50 (SF-295): > 100 µM
- growth at 1 µM (HOP-62 [10]): 27%
- GI50 (HCT-15 [11]): 3.62 µM
- IC50 (HCT-15 [11]): 3.62 µM
- TGI (HCT-15 [11]): 15 µM
- CC50 (HCT-15 [11]): 45.1 µM
- growth at 0.01 µM (MDA-MB-435): 97%
- growth at 0.1 µM (CAKI-1): 64%
- growth at 10 µM (SK-MEL-2): -83%
- GI50 (MDA-MB-468 [12]): 0.837 µM
- IC50 (MDA-MB-468 [12]): 0.837 µM
- LC50 (MDA-MB-468 [12]): 5.85 µM
- TGI (MDA-MB-468 [12]): 2.35 µM
- growth at 1 µM (UACC-257): -45%
- GI50 (NCI-H522 [13]): 1.71 µM
- IC50 (NCI-H522 [13]): 1.71 µM
- TGI (NCI-H522 [13]): 5.85 µM
- CC50 (NCI-H522 [13]): 35.3 µM
- growth at 0.01 µM (HOP-62 [14]): 92%
- growth at 10 µM (M14): 100%
- growth at 1 µM (A498): 41%
- growth at 0.1 µM (SNB-75): 67%
- growth at 0.001 µM (MDA-MB-468 [15]): 99%

SMILES: CC(=O)c1ccccc1-c1ccc(-c2ccnc(NC(=O)Nc3cc(N4CCOCC4)cc(C(F)(F)F)c3)n2)cn1
- growth at 1 µM (TK-10): 32%
- GI50 (UACC-62 [1]): > 100 µM
- IC50 (UACC-62 [1]): > 100 µM
- LC50 (concentration causing 50% net cell kill) (UACC-62 [1]): > 100 µM
- TGI (UACC-62 [1]): > 100 µM
- growth at 1 µM (A549 [2]): 82%
- growth at 10 µM (UACC-62 [3]): 63%
- growth at 10 µM (NCI-H460): 88%
- growth at 0.001 µM (MDA-MB-231 [4]): 101%
- growth at 0.1 µM (OVCAR-8): 66%
- growth at 0.1 µM (U-251): 93%
- growth at 1 µM (HCT-15 [5]): 88%
- growth at 10 µM (NCI-H23): 60%
- growth at 0.01 µM (MDA-MB-231 [6]): 99%
- growth at 0.001 µM (MOLT-4): 94%
- growth at 10 µM (SF-268): 44%
- growth at 10 µM (A549 [7]): 74%
- growth at 1 µM [8]: 22%
- growth at 1 µM (Malme-3M): 24%
- growth at 10 µM (NCI-H522 [9]): 40%
- GI50 (SF-295): 40.2 µM
- IC50 (SF-295): 9.04 µM
- TGI (SF-295): > 100 µM
- CC50 (SF-295): > 100 µM
- growth at 1 µM (HOP-62 [10]): 21%
- GI50 (HCT-15 [11]): > 100 µM
- IC50 (HCT-15 [11]): > 100 µM
- TGI (HCT-15 [11]): > 100 µM
- CC50 (HCT-15 [11]): > 100 µM
- growth at 0.01 µM (MDA-MB-435): 95%
- growth at 0.1 µM (CAKI-1): 84%
- growth at 10 µM (SK-MEL-2): -9%
- GI50 (MDA-MB-468 [12]): > 100 µM
- IC50 (MDA-MB-468 [12]): > 100 µM
- LC50 (MDA-MB-468 [12]): > 100 µM
- TGI (MDA-MB-468 [12]): > 100 µM
- growth at 1 µM (UACC-257): 66%
- GI50 (NCI-H522 [13]): > 100 µM
- IC50 (NCI-H522 [13]): 63.2 µM
- TGI (NCI-H522 [13]): > 100 µM
- CC50 (NCI-H522 [13]): > 100 µM
- growth at 0.01 µM (HOP-62 [14]): 100%
- growth at 10 µM (M14): 86%
- growth at 1 µM (A498): 83%
- growth at 0.1 µM (SNB-75): 89%
- growth at 0.001 µM (MDA-MB-468 [15]): 97%
